Experimental data from PubChem BioAssay AID602434 (Sanford-Burnham Center for Chemical Genomics, 2012).

The molecules below were run against CHO-CHOP luciferase reporter, UPR activation, luminescence (assay: activators of CHOP-driven apoptotic UPR arm, SAR follow-up, CHO-CHOP cells, luciferase luminescence, set 3 (AID 602434)).
Outline: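 Times: 16-18 h seeding, 6 h treatment at 37 °C; Test system: CHO cell line stably carrying CHOP-driven luciferase reporter; Benchmarks: tunicamycin 10 µg/mL final as high control, DMSO wells as low control; Detection: luminescence with Steady-Glo luciferase reagent.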

EC50, active:
CC(C)(C)C1CCN(S(=O)(=O)c2ccc(NC(=O)c3ccc([N+](=O)[O-])o3)cc2)CC1 0.652 µM
O=C(Nc1ccc(S(=O)(=O)N2CCC(Cl)CC2)cc1)c1ccc([N+](=O)[O-])o1 0.785 µM
CC1(C)CCN(S(=O)(=O)c2ccc(NC(=O)c3ccc([N+](=O)[O-])o3)cc2)CC1 0.765 µM
CC1CCN(S(=O)(=O)c2ccc(NC(=O)c3ccc([N+](=O)[O-])o3)cc2)CC1 0.761 µM
O=C(Nc1ccc(S(=O)(=O)N2CCCCC2)cc1)c1ccc([N+](=O)[O-])o1 0.741 µM
O=C(Nc1ccc(S(=O)(=O)N2CCC(F)CC2)cc1)c1ccc([N+](=O)[O-])o1 0.435 µM
